≈ marks a conversion by molar mass, not a printed value.
Legend:
Aliivibrio fischeri = test: Antibacterial activity against Vibrio fischeri ATCC 7744 after 24 hrs by microtiter broth dilution method; type: functional
Summary of the method: (§1)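 Marine bacteria at 2×10^8 cells/mL incubated with compound (0.5, 1, 2.5, 5, 10, 25, 50, 100 µg/mL) in Mueller Hinton broth supplemented with NaCl (15 g/L), 25 °C, 24 h, 96-well format. Six replicates per treatment alongside a seawater control. MIC read against the seawater control by microtiter broth dilution.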

Amphibalanus amphitrite = test: Antifouling activity in Balanus amphitrite assessed as inhibition of cyprid larvae settlement after 24 hrs; type: functional, organism-based
Summary of the method: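 Cyprids obtained by filtration 4 days after larval release from field-collected adults. 10–15 cyprids per well in 2 mL seawater containing compound at 0.5–100 µg/mL (0.5, 1, 2.5, 5, 10, 25, 50, 100). Kept in darkness at 28 °C for 24 h, six replicates. Larvae scored as dead, settled or swimming under a dissecting microscope. EC50 calculated as 50% settlement inhibition relative to the seawater control.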

[1] = Toxicity against Balanus amphitrite stage 2 nauplii after 24 hrs; type: organism-based; settings: amphibalanus amphitrite, in vivo
Summary of the method: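 Ten to fifteen stage-II barnacle nauplii per well in 2 mL solution; compounds at 0.5, 1, 2.5, 5, 10, 25, 50 and 100 µg/mL; six replicates per treatment and control. Swimming and dead nauplii counted after 24 h exposure; LC50 is the concentration giving 50% mortality relative to control, derived from the dose-response data.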

[2] = system: Pseudoalteromonas haloplanktis; test: Antibacterial activity against Pseudoalteromonas haloplanktis after 24 hrs by microtiter broth dilution method; type: functional; summary of the method: as §1
Cobetia marina = test: Antibacterial activity against Cobetia marina ATCC 25374 after 24 hrs by microtiter broth dilution method; type: functional; summary of the method: as §1
Marinobacterium stanieri = test: Antibacterial activity against Marinobacterium stanieri ATCC 27130 after 24 hrs by microtiter broth dilution method; type: functional; summary of the method: as §1
[3] = Aliivibrio fischeri, ATCC 7744, 24 h, read-out: MIC
[4] = Amphibalanus amphitrite, 24 h, read-out: EC50
[5] = Pseudoalteromonas haloplanktis, 24 h, read-out: MIC
[6] = Cobetia marina, ATCC 25374, 24 h, read-out: MIC
[7] = Marinobacterium stanieri, ATCC 27130, 24 h, read-out: MIC

COc1cc(C)c(O)c(C/C=C(\C)CC(=O)/C=C(/C)CCCC(C)C(=O)C(O)C=C(C)C)c1 (stereo not given)
MIC (Aliivibrio fischeri; [3]): 0.5 µg/mL (≈ 1.09 µM)
EC50 (Amphibalanus amphitrite; [4]): 1 µg/mL (≈ 2.19 µM)
LC50 at 24 h [1]: 5 µg/mL (≈ 10.9 µM)
MIC [2, 5]: 1 µg/mL (≈ 2.19 µM)
MIC (Cobetia marina; [6]): 0.5 µg/mL (≈ 1.09 µM)
MIC (Marinobacterium stanieri; [7]): 1 µg/mL (≈ 2.19 µM)

COc1cc(C)c2c(c1)C=CC(C)(CC(=O)/C=C(\C)CCCC(C)[C@@H](O)C(=O)C=C(C)C)O2 (stereo not given in full)
MIC (Aliivibrio fischeri; [3]): > 100 µg/mL
EC50 (Amphibalanus amphitrite; [4]): > 100 µg/mL
LC50 at 24 h [1]: > 100 µg/mL
MIC [2, 5]: > 100 µg/mL
MIC (Cobetia marina; [6]): > 100 µg/mL
MIC (Marinobacterium stanieri; [7]): > 100 µg/mL

COc1cc(C)c(O)c(C/C=C(\C)CC(=O)/C=C(/C)CCCC(C)C(O)C(=O)C=C(C)C)c1 (stereo not given)
MIC (Aliivibrio fischeri; [3]): > 100 µg/mL
EC50 (Amphibalanus amphitrite; [4]): > 100 µg/mL
LC50 at 24 h [1]: > 100 µg/mL
MIC [2, 5]: > 100 µg/mL
MIC (Cobetia marina; [6]): > 100 µg/mL
MIC (Marinobacterium stanieri; [7]): > 100 µg/mL

COc1cc(C)c(O)c(C/C=C(\C)CC(O)/C=C(\C)CCCC(C)C(=O)C(O)C=C(C)C)c1 (stereo not given)
MIC (Aliivibrio fischeri; [3]): 0.5 µg/mL (≈ 1.09 µM)
EC50 (Amphibalanus amphitrite; [4]): 5 µg/mL (≈ 10.9 µM)
LC50 at 24 h [1]: 10 µg/mL (≈ 21.8 µM)
MIC [2, 5]: 1 µg/mL (≈ 2.18 µM)
MIC (Cobetia marina; [6]): 1 µg/mL (≈ 2.18 µM)
MIC (Marinobacterium stanieri; [7]): 1 µg/mL (≈ 2.18 µM)

COc1cc(C)c(O)c(C/C=C(\C)CC(=O)/C=C(\C)CCCC(C)C(=O)C(O)C=C(C)C)c1 (stereo in doubt; 3)
MIC (Aliivibrio fischeri): 5 µg/mL (≈ 10.9 µM)
LC50 at 24 h [1]: > 100 µg/mL
MIC [2]: 10 µg/mL (≈ 21.9 µM)
MIC (Cobetia marina): 5 µg/mL (≈ 10.9 µM)
MIC (Marinobacterium stanieri): 5 µg/mL (≈ 10.9 µM)

COc1cc(C)c(O)c(C/C=C(\C)CC(=O)/C=C(\C)CCCC(C)C(=O)C(O)C=C(C)C)c1 (stereo in doubt; 4)
MIC (Aliivibrio fischeri): >100 µg/mL
EC50 (Amphibalanus amphitrite; [4]): > 100 µg/mL
MIC [2]: >100 µg/mL
MIC (Cobetia marina): >100 µg/mL
MIC (Marinobacterium stanieri): >100 µg/mL

COc1cc(C)c(O)c(C/C=C(\C)CC(=O)/C=C(\C)CCCC(C)C(O)C(=O)C=C(C)C)c1 (stereo in doubt; 8)
MIC (Aliivibrio fischeri): 25 µg/mL (≈ 54.7 µM)
EC50 (Amphibalanus amphitrite): > 100 µg/mL
LC50 at 24 h [1]: > 100 µg/mL
MIC [2]: 10 µg/mL (≈ 21.9 µM)
MIC (Cobetia marina): 10 µg/mL (≈ 21.9 µM)
MIC (Marinobacterium stanieri): 10 µg/mL (≈ 21.9 µM)

COc1cc(C)c(O)c(C/C=C(\C)CC(=O)/C=C(\C)CCCC(C)C(O)C(=O)C=C(C)C)c1 (stereo in doubt; 9)
MIC (Aliivibrio fischeri): 2.5 µg/mL (≈ 5.47 µM)
EC50 (Amphibalanus amphitrite): 4 µg/mL (≈ 8.76 µM)
MIC [2]: 1 µg/mL (≈ 2.19 µM)
MIC (Cobetia marina): 2.5 µg/mL (≈ 5.47 µM)
MIC (Marinobacterium stanieri): 1 µg/mL (≈ 2.19 µM)

Reference: ChEMBL document CHEMBL1157466, “Antifouling activity of meroditerpenoids from the marine brown alga Halidrys siliquosa” (J Nat Prod, 2008)
